# Data: ChEMBL document CHEMBL4312018, “Novel benzimidazole phosphonates as potential inhibitors of protein prenylation” (Bioorg Med Chem Lett, 2019)
# Active and inactive are the calls of the source. The rule behind the calls is not given here.
# Experiments:
# [1] = biological target: T1, geranylgeranyltransferase type-I (Rattus norvegicus) (UniProt P53610+Q04631); assay: Activation of recombinant rat GGtase-1 expressed in Escherichia coli using dansyl-GCVLL as substrate after 1.5 hrs by spectrofluorimetric analysis
# [2] = biological target: T2, Farnesyl pyrophosphate synthase (Homo sapiens, UniProt P14324); assay: Inhibition of FDPS (unknown origin) using [14C] IPP and GPP as substrate preincubated for 10 mins followed by substrate addition and measured after 30 min by liquid scintillation counting method
# T2 sequence (P14324 whole entry): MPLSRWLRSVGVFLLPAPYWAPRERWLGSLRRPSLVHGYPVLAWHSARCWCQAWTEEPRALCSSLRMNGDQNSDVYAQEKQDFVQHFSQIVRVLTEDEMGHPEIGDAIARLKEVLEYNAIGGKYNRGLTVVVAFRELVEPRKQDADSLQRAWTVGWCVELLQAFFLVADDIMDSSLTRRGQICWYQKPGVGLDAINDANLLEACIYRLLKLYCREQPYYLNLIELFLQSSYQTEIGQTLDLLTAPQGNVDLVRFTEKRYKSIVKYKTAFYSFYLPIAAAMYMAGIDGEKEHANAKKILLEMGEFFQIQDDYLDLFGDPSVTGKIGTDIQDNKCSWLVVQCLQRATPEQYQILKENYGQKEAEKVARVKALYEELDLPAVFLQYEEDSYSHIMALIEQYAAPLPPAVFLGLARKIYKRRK
# [3] = biological target: Protein farnesyltransferase (Rattus norvegicus, UniProt Q02293+Q04631); assay: Inhibition of recombinant rat FTase expressed in Escherichia coli using dansyl-GCVLS as substrate after 1.5 hrs by spectrofluorimetric analysis
# [4] = biological target: T3, Geranylgeranyl transferase type-2 (Homo sapiens) (UniProt P53611+Q92696); assay: Inhibition of GGtase-2 in human RPMI8226 cells assessed as decrease in Rab6 level at =< 1 mM after 48 hrs by immunoblot analysis relative to control; type: cell-based
# In short: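 After 48 h treatment, RPMI-8226 cells were extracted with Triton X-114 to give a detergent (membrane) fraction, which was immunoblotted for Rab6. Rab6 band density was normalized to calnexin and expressed relative to untreated cells. Blots are representative of three independent studies.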
# [5] = biological target: Geranylgeranyl transferase type I (Homo sapiens) (UniProt P49354+P53609); assay: Inhibition of GGtase-1 in human RPMI8226 cells assessed as disruption of Rap1a geranylgeranylation after 48 hrs immunoblot analysis; type: cell-based
# [6] = biological target: T4, Farnesyl pyrophosphate synthase (Homo sapiens) (UniProt P14324); assay: Inhibition of FDPS in human RPMI8226 cells assessed as unmodified Rap1a level at =< 1 mM after 48 hrs by immunoblot analysis; type: cell-based
# T4 sequence (whole entry): T2 sequence (P14324 whole entry)
# In short: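 RPMI-8226 cells were exposed for 48 h. The lowest effective concentration counts only when two read-outs agree. Unmodified Rap1a must be visible on immunoblot of whole-cell lysate, using an antibody that detects only unmodified protein.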
# [7] = biological target: T5, Geranylgeranyl pyrophosphate synthase (Homo sapiens, UniProt O95749); assay: Inhibition of GGDPS (unknown origin) using [14C] IPP and FPP as substrate preincubated for 10 mins followed by substrate addition and measured after 30 min by liquid scintillation counting method
# T5 sequence (O95749 whole entry): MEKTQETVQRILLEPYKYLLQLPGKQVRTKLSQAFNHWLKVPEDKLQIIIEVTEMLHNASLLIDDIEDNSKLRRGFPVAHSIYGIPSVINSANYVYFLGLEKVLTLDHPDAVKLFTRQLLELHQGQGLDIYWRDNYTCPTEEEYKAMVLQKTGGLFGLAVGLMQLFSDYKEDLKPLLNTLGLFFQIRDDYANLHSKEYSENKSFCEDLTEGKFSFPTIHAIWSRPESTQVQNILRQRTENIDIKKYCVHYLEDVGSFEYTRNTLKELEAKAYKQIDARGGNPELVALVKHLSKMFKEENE
# [8] = biological target: Protein farnesyltransferase (Homo sapiens) (UniProt P49354+P49356); assay: Inhibition of FTase in human RPMI8226 cells assessed as disruption of H-ras farnesylation after 48 hrs by immunoblot analysis; type: cell-based
# [9] = biological target: T6, Geranylgeranyl transferase type-2 (Rattus norvegicus, UniProt Q08602+Q08603); assay: Inhibition of recombinant rat RabGGTase expressed in Escherichia coli using Rab7 as substrate and [3H]geranylgeranyl pyrophosphate after 20 mins by liquid scintillation analysis
# T6 sequence (Q08603 whole entry): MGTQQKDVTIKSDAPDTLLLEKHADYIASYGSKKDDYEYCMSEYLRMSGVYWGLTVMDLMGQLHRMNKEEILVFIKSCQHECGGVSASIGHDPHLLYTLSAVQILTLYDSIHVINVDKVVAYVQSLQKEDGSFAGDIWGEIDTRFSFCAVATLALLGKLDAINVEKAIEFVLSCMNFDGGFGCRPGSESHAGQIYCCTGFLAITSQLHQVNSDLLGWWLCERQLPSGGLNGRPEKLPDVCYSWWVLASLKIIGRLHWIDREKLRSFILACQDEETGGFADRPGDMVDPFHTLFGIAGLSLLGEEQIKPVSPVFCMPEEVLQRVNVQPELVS
# T6 sequence (Q08602 whole entry): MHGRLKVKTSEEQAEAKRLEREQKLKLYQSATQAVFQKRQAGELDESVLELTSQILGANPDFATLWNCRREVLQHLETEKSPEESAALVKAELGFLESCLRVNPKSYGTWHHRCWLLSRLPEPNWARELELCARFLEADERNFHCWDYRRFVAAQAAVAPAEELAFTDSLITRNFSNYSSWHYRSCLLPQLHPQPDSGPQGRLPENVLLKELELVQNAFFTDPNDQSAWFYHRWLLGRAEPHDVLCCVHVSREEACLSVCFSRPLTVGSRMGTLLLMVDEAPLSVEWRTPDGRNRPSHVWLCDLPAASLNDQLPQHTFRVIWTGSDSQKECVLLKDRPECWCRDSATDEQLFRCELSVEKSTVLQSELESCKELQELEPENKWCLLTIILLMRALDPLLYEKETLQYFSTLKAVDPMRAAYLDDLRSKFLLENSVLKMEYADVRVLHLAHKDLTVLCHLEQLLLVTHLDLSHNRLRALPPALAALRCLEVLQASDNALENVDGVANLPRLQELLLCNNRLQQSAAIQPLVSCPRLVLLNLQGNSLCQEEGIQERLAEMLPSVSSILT
# [10] = biological target: T3, Geranylgeranyl transferase type-2 (Homo sapiens); assay: Inhibition of GGtase-2 in human RPMI8226 cells assessed as increase in intracellular lambda chain at =< 1 mM level after 48 hrs by ELISA; type: cell-based
# In short: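 RPMI-8226 cells were incubated 48 h with the compound or medium alone. Intracellular lambda light chain was quantified by ELISA and expressed as percent of untreated control (mean ± SD, n=3). Significance versus control was judged by t-test, p<0.05.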
# Homo sapiens = species on record: Homo sapiens; assay: Selectivity ratio of IC50 for GGDPS (unknown origin) to IC50 for FDPS (unknown origin)
# [11] = biological target: T4, Farnesyl pyrophosphate synthase (Homo sapiens); assay: Inhibition of FDPS in human RPMI8226 cells assessed as increase in intracellular lambda chain level at =< 1mM after 48 hrs by ELISA; type: cell-based
# In short: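 RPMI-8226 cells were exposed for 48 h, and intracellular lambda light chain was measured by ELISA as percent of untreated control. The lowest effective concentration also requires unmodified Rap1a to be visible on whole-cell-lysate immunoblot with an unmodified-specific antibody. The ELISA rise must be statistically significant.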
# [12] = biological target: geranylgeranyltransferase type-I (Rattus norvegicus, UniProt P53610+Q04631); assay: Inhibition of recombinant rat GGtase-1 expressed in Escherichia coli using dansyl-GCVLL as substrate after 1.5 hrs by spectrofluorimetric analysis
# [13] = biological target: T1, geranylgeranyltransferase type-I (Rattus norvegicus); assay: Activation of recombinant rat GGtase-1 expressed in Escherichia coli assessed as enzyme activity at 1000 uM using dansyl-GCVLL as substrate after 1.5 hrs by spectrofluorimetric analysis relative to control
smiles,measurement,setting,value
Cc1cc2ncn(CC(P(=O)(O)O)P(=O)(O)O)c2cc1C,Activity,[1],Dose-dependent effect
same,IC50,[2],0.69 µM
same,IC50,[3],> 1000 µM
same,inhibition,[4],inactive
same,inhibition,[5],inactive
same,inhibition,[6],inactive
same,IC50,[7],41 µM
same,inhibition,[8],inactive
same,IC50,[9],534 µM
same,inhibition,[10],inactive
same,Ratio IC50,Homo sapiens,59
same,inhibition,[11],inactive
same,IC50,[12],> 1000 µM
same,Activity,[13],560%
